{"source": "ChEMBL document CHEMBL3784931", "about": "“Synthesis and evaluation of novel angiotensin II receptor 1 antagonists as anti-hypertension drugs” (Bioorg Med Chem, 2016)", "key": {"[1]": {"test": "Terminal half life in Wistar rat stomach at 10 mg/kg, po after 0.5 to 72 hrs by HPLC analysis", "format": "ADME, organism-based", "settings": "read-out: beta t1/2 (converted)", "in_short": "(§1)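 Wistar rats were dosed orally and killed by abdominal aorta transection at 0.5, 1, 2, 4, 6, 8, 12, 24, 48 and 72 h. Organs were excised at once, minced and homogenized at 4 °C in normal saline to a 25% (w/v) homogenate. After spinning at 3000 × g, 4 °C, 10 min, supernatants were analysed by HPLC. Values are mean ± SEM, n = 5 per point.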"}, "[2]": {"tested_on": "Stomach", "test": "AUC (0 to 72 hrs) in Wistar rat stomach at 10 mg/kg, po by HPLC analysis", "format": "ADME, organism-based", "design": "time < 72 hr, dose 10 mg/kg, route oral", "settings": "in vivo", "in_short": "as §1"}, "[3]": {"tested_on": "Brain", "test": "AUC (0 to 72 hrs) in Wistar rat brain at 10 mg/kg, po by HPLC analysis", "format": "ADME, organism-based", "design": "dose 10 mg/kg, time < 72 hr, route oral", "settings": "in vivo", "in_short": "as §1"}, "[4]": {"test": "Tmax in Wistar rat stomach at 10 mg/kg, po after 0.5 to 72 hrs by HPLC analysis", "format": "ADME, organism-based", "in_short": "as §1"}, "[5]": {"test": "Cmax in Wistar rat liver at 10 mg/kg, po after 0.5 to 72 hrs by HPLC analysis", "format": "ADME, organism-based", "design": "dose 10 mg/kg, route oral", "in_short": "as §1"}, "[6]": {"tested_on": "Mus musculus", "test": "Acute toxicity in ICR mouse assessed as mobility at 1200 mg/kg, ig administered daily for 2 weeks measured during compound dosing", "format": "organism-based", "settings": "in vivo, po, 336 h", "in_short": "(§2)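 ICR mice, sixty in total, half male and half female, 20 ± 2 g. Intragastric dosing at 1200, 1600, 2133.3, 2844.40, 5056.79 or 6742.38 mg/kg. Animals watched daily over two weeks for survival and physiological abnormalities or untoward reactions. Percent mortality recorded per dose group.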"}, "[7]": {"test": "Elimination rate constant in Wistar rat plasma at 10 mg/kg, po after 0.5 to 72 hrs by HPLC analysis", "format": "ADME, organism-based", "in_short": "(§3)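 Wistar rats got an oral dose. Venous blood (0.5 mL) was taken predose and at 0.5, 1, 2, 4, 6, 8, 12, 24, 48 and 72 h, and plasma was spun 4000 × g, 4 °C, 10 min. Samples with internal standard were acetonitrile-precipitated, filtered and run on C18 reverse-phase HPLC with UV detection. Calibration used weighted regression of peak height ratio.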"}, "[8]": {"test": "Tmax in Wistar rat lung at 10 mg/kg, po after 0.5 to 72 hrs by HPLC analysis", "format": "ADME, organism-based", "in_short": "as §1"}, "[9]": {"test": "Cmax in Wistar rat plasma at 10 mg/kg, po after 0.5 to 72 hrs by HPLC analysis", "format": "ADME, organism-based", "design": "dose 10 mg/kg, route oral", "in_short": "as §3"}, "[10]": {"tested_on": "Heart", "test": "AUC (0 to 72 hrs) in Wistar rat heart at 10 mg/kg, po by HPLC analysis", "format": "ADME, organism-based", "design": "time < 72 hr, dose 10 mg/kg, route oral", "settings": "in vivo", "in_short": "as §1"}, "[11]": {"test": "Cmax in Wistar rat stomach at 10 mg/kg, po after 0.5 to 72 hrs by HPLC analysis", "format": "ADME, organism-based", "design": "dose 10 mg/kg, route oral", "in_short": "as §1"}, "[12]": {"test": "Elimination rate constant in Wistar rat kidney at 10 mg/kg, po after 0.5 to 72 hrs by HPLC analysis", "format": "ADME, organism-based", "in_short": "as §1"}, "[13]": {"tested_on": "Mus musculus", "test": "Acute toxicity in ICR mouse assessed as change in body weight at 1200 to 6742.38 mg/kg, ig administered daily for 2 weeks during compound dosing", "format": "organism-based", "settings": "in vivo, po, 336 h", "in_short": "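Male and female ICR mice (20 ± 2 g) received intragastric doses of 1200–6742.38 mg/kg. Body weight of surviving mice compared after two weeks of observation.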"}, "[14]": {"test": "Terminal half life in Wistar rat brain at 10 mg/kg, po after 0.5 to 72 hrs by HPLC analysis", "format": "ADME, organism-based", "settings": "read-out: beta t1/2 (converted)", "in_short": "as §1"}, "[15]": {"test": "Tmax in Wistar rat plasma at 10 mg/kg, po after 0.5 to 72 hrs by HPLC analysis", "format": "ADME, organism-based", "in_short": "as §3"}, "[16]": {"tested_on": "Rattus norvegicus", "test": "Antihypertensive activity in spontaneous hypertensive rat model assessed as mean blood pressure at 15 mg/kg, po administered for 2 hrs", "format": "functional", "in_short": "(§4)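 Male SHRs were randomized, n = 6 per group. Compound was suspended in DMSO/oleic acid (1:4) and given by oral gavage; vehicle controls got the same volume of solvent. SBP and DBP were recorded in conscious animals by noninvasive tail-artery manometry. MBP = (SBP − DBP)/3 + DBP. Data are mean ± SEM, with p < 0.05 taken as significant.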"}, "[17]": {"test": "Elimination rate constant in Wistar rat brain at 10 mg/kg, po after 0.5 to 72 hrs by HPLC analysis", "format": "ADME, organism-based", "in_short": "as §1"}, "[18]": {"tested_on": "Mus musculus", "test": "Acute toxicity in ICR mouse assessed as mortality at 1200 to 6742.38 mg/kg, ig administered daily for 2 weeks during compound dosing", "format": "organism-based", "settings": "in vivo, po, 336 h", "in_short": "as §2"}, "[19]": {"test": "Acute toxicity in ICR mouse assessed as mortality at 1200 mg/kg, ig administered daily for 2 weeks measured during compound dosing", "format": "organism-based", "settings": "in vivo, po", "in_short": "as §2"}, "[20]": {"tested_on": "Kidney", "test": "AUC (0 to 72 hrs) in Wistar rat kidney at 10 mg/kg, po by HPLC analysis", "format": "ADME, organism-based", "design": "dose 10 mg/kg, time < 72 hr, route oral", "settings": "in vivo", "in_short": "as §1"}, "[21]": {"test": "Cmax in Wistar rat heart at 10 mg/kg, po after 0.5 to 72 hrs by HPLC analysis", "format": "ADME, organism-based", "design": "dose 10 mg/kg, route oral", "in_short": "as §1"}, "[22]": {"test": "Cmax in Wistar rat brain at 10 mg/kg, po after 0.5 to 72 hrs by HPLC analysis", "format": "ADME, organism-based", "design": "dose 10 mg/kg, route oral", "in_short": "as §1"}, "[23]": {"test": "AUC (0 to 72 hrs) in Wistar rat plasma at 10 mg/kg, po by HPLC analysis", "format": "ADME, organism-based", "design": "dose 10 mg/kg, time < 72 hr, route oral", "in_short": "as §3"}, "[24]": {"test": "Elimination rate constant in Wistar rat spleen at 10 mg/kg, po after 0.5 to 72 hrs by HPLC analysis", "format": "ADME, organism-based", "in_short": "as §1"}, "[25]": {"test": "Tmax in Wistar rat liver at 10 mg/kg, po after 0.5 to 72 hrs by HPLC analysis", "format": "ADME, organism-based", "in_short": "as §1"}, "[26]": {"test": "Acute toxicity in ICR mouse assessed as mortality at 5056.79 mg/kg, ig administered daily for 2 weeks measured during compound dosing", "format": "organism-based", "settings": "in vivo, po", "in_short": "as §2"}, "[27]": {"tested_on": "Mus musculus", "test": "Acute toxicity in ICR mouse assessed as respiratory movements at 1200 mg/kg, ig administered daily for 2 weeks measured during compound dosing", "format": "organism-based", "settings": "in vivo, po, 336 h", "in_short": "as §2"}, "[28]": {"test": "Terminal half life in Wistar rat liver at 10 mg/kg, po after 0.5 to 72 hrs by HPLC analysis", "format": "ADME, organism-based", "settings": "read-out: beta t1/2 (converted)", "in_short": "as §1"}, "[29]": {"tested_on": "Rattus norvegicus", "test": "Antihypertensive activity in spontaneous hypertensive rat model assessed as reduction in mean blood pressure at 10 mg/kg, po administered for 12 hrs", "format": "functional, organism-based", "in_short": "as §4"}, "[30]": {"test": "Cmax in Wistar rat lung at 10 mg/kg, po after 0.5 to 72 hrs by HPLC analysis", "format": "ADME, organism-based", "design": "dose 10 mg/kg, route oral", "in_short": "as §1"}, "[31]": {"test": "Terminal half life in Wistar rat kidney at 10 mg/kg, po after 0.5 to 72 hrs by HPLC analysis", "format": "ADME, organism-based", "settings": "read-out: beta t1/2 (converted)", "in_short": "as §1"}}, "note": "Activity calls are given as the source filed them. The rule behind the calls is not given here.", "data": [{"smiles": "CCCCc1nc(Cl)c(C(=O)O)n1Cc1ccc(-c2ccccc2-c2noc(=O)[nH]2)cc1", "values": [{"measurement": "half-life", "setting": "[1]", "result": 15.1, "unit": "h"}, {"measurement": "AUC", "setting": "[2]", "result": 221.03, "unit": "ng·h/g"}, {"measurement": "AUC", "setting": "[3]", "result": 123.07, "unit": "ng·h/g"}, {"measurement": "Tmax", "setting": "[4]", "result": 0.5, "unit": "h"}, {"measurement": "Cmax", "setting": "[5]", "result": 9.56, "unit": "ng/g"}, {"measurement": "Activity", "setting": "[6]", "result": "Non-toxic"}, {"measurement": "k el", "setting": "[7]", "result": "1.11e-05", "unit": "s⁻¹"}, {"measurement": "Tmax", "setting": "[8]", "result": 1, "unit": "h"}, {"measurement": "Cmax", "setting": "[9]", "result": 10.3, "unit": "ng/mL"}, {"measurement": "AUC", "setting": "[10]", "result": 200.41, "unit": "ng·h/g"}, {"measurement": "Cmax", "setting": "[11]", "result": 8.91, "unit": "ng/g"}, {"measurement": "k el", "setting": "[12]", "result": "1.11e-05", "unit": "s⁻¹"}, {"measurement": "Activity", "setting": "[13]", "result": "Non-toxic"}, {"measurement": "half-life", "setting": "[14]", "result": 16.9, "unit": "h"}, {"measurement": "Tmax", "setting": "[15]", "result": 2, "unit": "h"}, {"measurement": "Activity", "setting": "[16]", "result": 62, "unit": "mmHg"}, {"measurement": "k el", "setting": "[17]", "result": "1.14e-05", "unit": "s⁻¹"}, {"measurement": "Activity", "setting": "[18]", "result": "Toxic"}, {"measurement": "mortality at 336 h", "setting": "[19]", "result": 0, "unit": "%"}, {"measurement": "AUC", "setting": "[20]", "result": 202.97, "unit": "ng·h/g"}, {"measurement": "Cmax", "setting": "[21]", "result": 8.87, "unit": "ng/g"}, {"measurement": "Cmax", "setting": "[22]", "result": 5.8, "unit": "ng/g"}, {"measurement": "AUC(0-t) at 72 h", "setting": "[23]", "result": 296, "unit": "ng·h/mL"}, {"measurement": "k el", "setting": "[24]", "result": "2.19e-05", "unit": "s⁻¹"}, {"measurement": "Tmax", "setting": "[25]", "result": 0.5, "unit": "h"}, {"measurement": "mortality at 336 h", "setting": "[26]", "result": 90, "unit": "%"}, {"measurement": "Activity", "setting": "[27]", "result": "Non-toxic"}, {"measurement": "half-life", "setting": "[28]", "result": 10.7, "unit": "h"}, {"measurement": "Activity", "setting": "[29]", "result": "Active"}, {"measurement": "Cmax", "setting": "[30]", "result": 9.16, "unit": "ng/g"}, {"measurement": "half-life", "setting": "[31]", "result": 15.6, "unit": "h"}]}]}
